Screens as filed in PubChem.
The list is a sample of the results.
PGC1a acetyl up: raises PGC1a acetylation signal in U2OS cells | U2OS PGC1a acetylation AlphaScreen, overnight | activation, % at 15.6 µM | hit rate 0.21% among 350,000;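 active = every replicate reaching activation of at least 50%, whatever the mean replicate activation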;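 also: hits raise the AlphaScreen acetylation signal above neutral controls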
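detection = AlphaScreen lysate read | assay system = U2OS cells expressing flag-PGC1a plus GCN5 | input = 7000 cells/well | dosing = one concentration | times = compound overnight at 37 °C, each detection step 1 h RT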
Starred values were filed as active, the others as inactive.

SMILES	PGC1a acetyl up
Cc1nnc(Nc2ccc3c(c2)OCO3)c2ccccc12	84.1*
CC(C)CC#Cc1ccc([C@H]2[C@H](CO)N3C(=O)CN(C(=O)Nc4cc(F)ccc4F)C[C@@H]23)cc1	-57.1
CC(=O)c1cccc(-c2ccnc3c2CC(C(=O)Nc2ccc4c(c2)OCO4)O3)c1 (centres undefined)	57.9*
Cc1cc(C)c(NC(=O)c2ccc(S(=O)(=O)N(C)C)cc2)c(C)n1	-50.4
CCC(C)(C)NC(=O)c1ccc2c(c1)S(=O)(=O)c1ccccc1C2=O	-53.9
COc1cccc(S(=O)(=O)N2C[C@@H]3N[C@H](C2)C3c2ccc(-c3ccccc3C)cc2)c1 (some centres undefined)	242.1*
O=C(CSc1nc(O)cc(=O)n1-c1ccccc1)N1CCCCC1	-43.8
CCCCCCNC(=O)O[C@@]12CN(S(=O)(=O)c3ccc(C)cc3)C[C@]1(O)Cn1c(=O)n(CCCCCC)c(=O)n1C2	-68.9
COc1ccc(OC)c(CN2CCN(C(=O)c3ccc(NS(=O)(=O)c4cccc([N+](=O)[O-])c4)cc3)CC2)c1	-40.0
COc1ccc(S(=O)(=O)N[C@H]2CC[C@@H](CCNC(=O)c3ccccc3F)O[C@@H]2CO)cc1	-52.4
CC(C)NC(=S)N=Nc1c(O)[nH]c2ccc(C(C)C)cc12	-47.5
Cc1ccccc1-c1ccc(C2[C@@H]3CN(S(=O)(=O)c4ccccc4C)C[C@H]2N3)cc1 (some centres undefined)	92.3*
CCCCNC(=O)c1ccc(CS(=O)(=O)c2ccccc2OC)o1	-44.2
CCOc1ccc(NC(=O)c2cccc3c2C(=O)N(CCOC)C3)cc1	93.9*
Cc1nc2ccc(C(=O)Nc3ccccc3Cl)cc2s1	-48.5
C[C@@H]1CN([C@@H](C)CO)C(=O)CCCn2nncc2CO[C@@H]1CN(C)C(=O)NC1CCCCC1	-51.5
COc1cccc(/C=N/NC(=O)c2ccc(-n3cnnn3)cc2)c1	83.5*
CC(=O)Nc1ccc(NS(=O)(=O)c2ccc(C)cc2)cc1[N+](=O)[O-]	58.1*
CN(Cc1ccccc1)S(=O)(=O)c1ccc(S(=O)(=O)N(Cc2ccc(F)cc2)C2CCCC2)cc1	-44.0
Cn1cnc(S(=O)(=O)N2C[C@@H](O)COC[C@H]3O[C@H](CC(=O)NCc4cc(F)cc(F)c4)CC[C@@H]32)c1	-42.5
CN=C1c2cc3cc(OC)ccc3n2CCN1Cc1ccccc1	83.3*
COc1cc(Cn2c(N)c(C#N)c3nc4ccccc4nc32)cc(OC)c1	51.6*
CC(C)(C)C(=O)/C(=C\c1cccc([N+](=O)[O-])c1)n1cncn1	-96.0
Nc1nnc(SCC(=O)NC2CCCCC2)n1-c1ccccc1	62.0*
CCCOc1ccc(/C=C/C(=O)O)cc1OC	-61.6
SMILES	PGC1a acetyl up
COc1ccc(C#Cc2cnc3c(c2)C(=O)N([C@H](C)CO)C[C@H](C)[C@H](CN(C)S(=O)(=O)c2cccc(F)c2)O3)cc1OC	123.0*
C[C@H](CO)N1C[C@H](C)[C@@H](CN(C)C(=O)Nc2ccc(F)cc2)Oc2ncc(C#CC3CC3)cc2C1=O	-46.5
C[C@@H]1CCCCO[C@H](CN(C)Cc2ccc(C(F)(F)F)cc2)[C@H](C)CN([C@H](C)CO)C(=O)c2cc(NC(=O)Cc3ccccc3)ccc2O1	-41.8
O=C(O)c1cccc(N2C(=O)CSC2c2c(F)cccc2Cl)c1 (centres undefined)	56.3*
CC(C)Cn1cnc2c(N)nc3ccccc3c21	-42.3
CCCn1c(-c2ccccc2)cc(SC)c(C#N)c1=O	-92.8
CC[C@H](C)C1OC(=O)[C@@H](C)[C@@H](CC)NC(=O)[C@H](C)N(C)C(=O)C(C)(C)C(=O)C(C)NC(=O)[C@H](Cc2ccc(OC)cc2)N(C)C(=O)[C@H](C(C)C)N(C)C(=O)CNC(=O)[C@H](CC(C)C)N(C)C(=O)CNC1=O (some centres undefined)	-74.1
COc1ccc2c([N+](=O)[O-])c(N3CCCC3)[nH]c2c1	-48.3
O=C(Nc1cccc(OC(F)(F)F)c1)c1ccc(-c2cccnc2)c2ccoc12	58.7*
COc1ccc(Cl)cc1NC(=O)CN1CCC(n2nnc3cc(C)ccc32)CC1	-51.5
C[C@H](NC(=O)C[C@H]1CC[C@@H](NC(=O)C2CC2)[C@H](CO)O1)c1ccccc1	-51.7
CNC[C@H]1Oc2ccc(NC(=O)CCN3CCOCC3)cc2C(=O)N([C@H](C)CO)C[C@H]1C	-42.2
Clc1ccccc1CN(Cc1ccco1)Cc1nnnn1C1CCCC1	132.4*
O=C(Nc1c(F)cccc1F)c1ccc(-n2cncn2)nc1	53.5*
CO[C@H]1CN(C)C(=O)c2ccc(NS(=O)(=O)c3ccccc3)cc2OC[C@@H](C)N(C(=O)NC(C)C)C[C@@H]1C	-51.7
C[C@@H]1CN([C@@H](C)CO)C(=O)c2cc(NC(=O)CCCN(C)C)ccc2O[C@@H](C)CCCCO[C@@H]1CN(C)Cc1ccc(C(F)(F)F)cc1	-110.0
CCn1nccc1C(=O)Nc1ccccc1OC	-41.5
S=c1[nH]nc(-c2cc(-c3ccccc3)n[nH]2)n1/N=C/C(Br)=C/c1ccccc1	241.4*
Cc1ccc(-c2cnc3c(c2)C(=O)N([C@H](C)CO)C[C@H](C)[C@@H](CN(C)C)O3)cc1	-49.8
C#CCN(C[C@@H]1[C@@H](OC(=O)NCc2ccccc2F)[C@@H](OC(=O)NCc2ccccc2F)Cn2c(=O)ccc(=O)n21)S(=O)(=O)c1ccc(C)cc1	-60.4
COc1ccc(C(NC(=O)c2c(F)c(F)c(F)c(F)c2F)c2ccccc2)cc1 (centres undefined)	-84.6
CN1/C(=C\C(=O)c2cccc(S(=O)(=O)N3CCCCC3)c2)C(C)(C)c2ccccc21	-40.5
CCCCN(CCCC)CCNC(=O)c1ccc2nc(-c3ccccc3NC(C)=O)c(=O)[nH]c2c1	-42.1
Clc1ccc2nc(COc3ccccc3)[nH]c2c1	88.9*
Cc1ccc(CNn2cnnc2SCC(=O)NC(C)(C)C)cc1	-42.4
SMILES	PGC1a acetyl up
Cc1cccc(S(=O)(=O)N2C[C@@H]3N[C@H](C2)C3c2ccc(-c3ccccc3C)cc2)c1 (some centres undefined)	166.1*
C[C@@H]1CN([C@@H](C)CO)C(=O)c2cc(NC(=O)c3ccncc3)ccc2O[C@@H](C)CCCCO[C@@H]1CN(C)Cc1ccncc1	-46.2
COc1ccc(NC(=O)C(Cl)=C(Cl)Cl)cn1	101.0*
O=C(c1cc([N+](=O)[O-])ccc1N1CCCC1)N1CCCC1	-51.9
O=C1Nc2cc(S(=O)(=O)N3CCCC3)ccc2N2CCCC12 (centres undefined)	94.7*
C[C@@H]1CN([C@H](C)CO)S(=O)(=O)c2ccc(-c3cncnc3)cc2O[C@H]1CN(C)Cc1cccnc1	-50.3
COCC(=O)OCC(=O)Nc1cc(C(C)(C)C)nn1-c1ccccc1	-47.2
COc1ccc(C(=O)C(CN2CCCC2)c2ccccc2)cc1 (centres undefined)	166.8*
COc1ccc(S(=O)(=O)N(C)C[C@H]2Oc3c(NS(=O)(=O)c4ccc(C)cc4)cccc3C(=O)N([C@H](C)CO)C[C@H]2C)cc1	-40.5
Cc1noc(C)c1S(=O)(=O)N1CCCC(C(=O)NCC2CCCO2)C1 (centres undefined)	-50.1
Cc1noc(C)c1S(=O)(=O)Nc1ccc2c(c1)C(=O)N([C@H](C)CO)C[C@@H](C)[C@@H](CN(C)S(=O)(=O)c1cccs1)OCCCC[C@H](C)O2	-51.2
C[C@@H]1CN([C@@H](C)CO)C(=O)c2cccc(NC(=O)c3ccc(-c4nccs4)cc3)c2O[C@@H]1CN(C)C(=O)Nc1ccc(C(F)(F)F)cc1	-54.6
